# Measured values reported in ChEMBL document CHEMBL1649552 (2009).
# Key:
# Format in all cases: functional
# [1] = tested on: Acinetobacter baumannii; experiment: Antibacterial activity against Acinetobacter baumannii assessed as intermediate isolates by CLSI M100-S17 method
# [2] = tested on: Acinetobacter baumannii; experiment: Antibacterial activity against Acinetobacter baumannii by CLSI M100-S17 method
# [3] = tested on: Moraxella catarrhalis; experiment: Antibacterial activity against Moraxella catarrhalis by CLSI M100-S17 method
# [4] = tested on: Proteus mirabilis; experiment: Antibacterial activity against Proteus mirabilis assessed as susceptible isolates by CLSI M100-S17 method
# [5] = tested on: Klebsiella pneumoniae; experiment: Antibacterial activity against Klebsiella pneumoniae by CLSI M100-S17 method
# [6] = tested on: Enterobacter cloacae; experiment: Antibacterial activity against Enterobacter cloacae by CLSI M100-S17 method
# [7] = tested on: Enterobacter cloacae; experiment: Antibacterial activity against Enterobacter cloacae assessed as susceptible isolates by CLSI M100-S17 method
# [8] = tested on: Escherichia coli; experiment: Antibacterial activity against Escherichia coli assessed as intermediate isolates by CLSI M100-S17 method
# [9] = tested on: Escherichia coli; experiment: Antibacterial activity against Escherichia coli assessed as susceptible isolates by CLSI M100-S17 method
# [10] = tested on: Pseudomonas aeruginosa; experiment: Antibacterial activity against Pseudomonas aeruginosa assessed as resistant isolates by CLSI M100-S17 method
# [11] = tested on: Enterobacter cloacae; experiment: Antibacterial activity against Enterobacter cloacae assessed as intermediate isolates by CLSI M100-S17 method
# [12] = tested on: Klebsiella pneumoniae; experiment: Antibacterial activity against Klebsiella pneumoniae assessed as susceptible isolates by CLSI M100-S17 method
# [13] = tested on: Klebsiella oxytoca; experiment: Antibacterial activity against Klebsiella oxytoca by CLSI M100-S17 method
# [14] = tested on: Klebsiella oxytoca; experiment: Antibacterial activity against Klebsiella oxytoca assessed as intermediate isolates by CLSI M100-S17 method
# [15] = tested on: Pseudomonas aeruginosa; experiment: Antibacterial activity against Pseudomonas aeruginosa assessed as susceptible isolates by CLSI M100-S17 method
# [16] = tested on: Serratia marcescens; experiment: Antibacterial activity against Serratia marcescens assessed as intermediate isolates by CLSI M100-S17 method
# [17] = tested on: Pseudomonas aeruginosa; experiment: Antibacterial activity against Pseudomonas aeruginosa by CLSI M100-S17 method
# [18] = tested on: Acinetobacter baumannii; experiment: Antibacterial activity against Acinetobacter baumannii assessed as susceptible isolates by CLSI M100-S17 method
# [19] = tested on: Serratia marcescens; experiment: Antibacterial activity against Serratia marcescens by CLSI M100-S17 method
# [20] = tested on: Proteus mirabilis; experiment: Antibacterial activity against Proteus mirabilis assessed as intermediate isolates by CLSI M100-S17 method
# [21] = tested on: Pseudomonas aeruginosa; experiment: Antibacterial activity against Pseudomonas aeruginosa assessed as intermediate isolates by CLSI M100-S17 method
# [22] = tested on: Acinetobacter baumannii; experiment: Antibacterial activity against Acinetobacter baumannii assessed as resistant isolates by CLSI M100-S17 method
# [23] = tested on: Stenotrophomonas maltophilia; experiment: Antibacterial activity against Stenotrophomonas maltophilia by CLSI M100-S17 method
# [24] = tested on: Klebsiella pneumoniae; experiment: Antibacterial activity against Klebsiella pneumoniae assessed as intermediate isolates by CLSI M100-S17 method
# [25] = tested on: Escherichia coli; experiment: Antibacterial activity against Escherichia coli by CLSI M100-S17 method
# [26] = tested on: Proteus mirabilis; experiment: Antibacterial activity against Proteus mirabilis by CLSI M100-S17 method
# [27] = tested on: Serratia marcescens; experiment: Antibacterial activity against Serratia marcescens assessed as susceptible isolates by CLSI M100-S17 method
# [28] = tested on: Klebsiella oxytoca; experiment: Antibacterial activity against Klebsiella oxytoca assessed as susceptible isolates by CLSI M100-S17 method
# [29] = tested on: Stenotrophomonas maltophilia; experiment: Antibacterial activity against Stenotrophomonas maltophilia by CLSI M100-S17 method in presence of Tazobactam
# Method in brief: (§1)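 CLSI broth microdilution on clinical isolates, using frozen in-house-prepared panels of test and comparator agents. MICs were read after 20 to 24 h incubation at 35°C in ambient air. Susceptible/intermediate categories were assigned by CLSI M100-S17 guidelines.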
# [30] = tested on: Pseudomonas aeruginosa; experiment: Antibacterial activity against Pseudomonas aeruginosa assessed as susceptible isolates by CLSI M100-S17 method in presence of Tazobactam; method in brief: as §1
# [31] = tested on: Enterobacter cloacae; experiment: Antibacterial activity against Enterobacter cloacae assessed as resistant isolates by CLSI M100-S17 method in presence of Tazobactam
# Method in brief: (§2)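 Clinical isolates were tested by CLSI broth microdilution in frozen, in-house-prepared 96-well panels of the test agent and comparator agents. MICs were read and classed as susceptible, intermediate or resistant using CLSI M100-S17 breakpoints. The value is the share of isolates in each category.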
# [32] = tested on: Escherichia coli; experiment: Antibacterial activity against Escherichia coli by CLSI M100-S17 method in presence of Tazobactam; method in brief: as §1
# [33] = tested on: Acinetobacter baumannii; experiment: Antibacterial activity against Acinetobacter baumannii by CLSI M100-S17 method in presence of Tazobactam; method in brief: as §1
# [34] = tested on: Moraxella catarrhalis; experiment: Antibacterial activity against Moraxella catarrhalis by CLSI M100-S17 method in presence of Tazobactam; method in brief: as §1
# [35] = tested on: Pseudomonas aeruginosa; experiment: Antibacterial activity against Pseudomonas aeruginosa assessed as intermediate isolates by CLSI M100-S17 method in presence of Tazobactam; method in brief: as §1
# [36] = tested on: Enterobacter cloacae; experiment: Antibacterial activity against Enterobacter cloacae assessed as susceptible isolates by CLSI M100-S17 method in presence of Tazobactam; method in brief: as §1
# [37] = tested on: Klebsiella oxytoca; experiment: Antibacterial activity against Klebsiella oxytoca assessed as resistant isolates by CLSI M100-S17 method in presence of Tazobactam; method in brief: as §2
# [38] = tested on: Serratia marcescens; experiment: Antibacterial activity against Serratia marcescens assessed as intermediate isolates by CLSI M100-S17 method in presence of Tazobactam; method in brief: as §1
# [39] = tested on: Serratia marcescens; experiment: Antibacterial activity against Serratia marcescens by CLSI M100-S17 method in presence of Tazobactam; method in brief: as §1
# [40] = tested on: Klebsiella pneumoniae; experiment: Antibacterial activity against Klebsiella pneumoniae assessed as resistant isolates by CLSI M100-S17 method in presence of Tazobactam; method in brief: as §2
# [41] = tested on: Klebsiella oxytoca; experiment: Antibacterial activity against Klebsiella oxytoca by CLSI M100-S17 method in presence of Tazobactam; method in brief: as §1
# [42] = tested on: Klebsiella pneumoniae; experiment: Antibacterial activity against Klebsiella pneumoniae assessed as intermediate isolates by CLSI M100-S17 method in presence of Tazobactam; method in brief: as §1
# [43] = tested on: Enterobacter cloacae; experiment: Antibacterial activity against Enterobacter cloacae assessed as intermediate isolates by CLSI M100-S17 method in presence of Tazobactam; method in brief: as §1
# [44] = tested on: Escherichia coli; experiment: Antibacterial activity against Escherichia coli assessed as susceptible isolates by CLSI M100-S17 method in presence of Tazobactam; method in brief: as §1
# [45] = tested on: Klebsiella oxytoca; experiment: Antibacterial activity against Klebsiella oxytoca assessed as intermediate isolates by CLSI M100-S17 method in presence of Tazobactam; method in brief: as §1
# [46] = tested on: Pseudomonas aeruginosa; experiment: Antibacterial activity against Pseudomonas aeruginosa assessed as resistant isolates by CLSI M100-S17 method in presence of Tazobactam; method in brief: as §2
# [47] = tested on: Proteus mirabilis; experiment: Antibacterial activity against Proteus mirabilis assessed as susceptible isolates by CLSI M100-S17 method in presence of Tazobactam; method in brief: as §1
# [48] = tested on: Serratia marcescens; experiment: Antibacterial activity against Serratia marcescens assessed as resistant isolates by CLSI M100-S17 method in presence of Tazobactam; method in brief: as §2
# [49] = tested on: Klebsiella pneumoniae; experiment: Antibacterial activity against Klebsiella pneumoniae assessed as susceptible isolates by CLSI M100-S17 method in presence of Tazobactam; method in brief: as §1
# [50] = tested on: Acinetobacter baumannii; experiment: Antibacterial activity against Acinetobacter baumannii assessed as susceptible isolates by CLSI M100-S17 method in presence of Tazobactam; method in brief: as §1
# [51] = tested on: Klebsiella pneumoniae; experiment: Antibacterial activity against Klebsiella pneumoniae by CLSI M100-S17 method in presence of Tazobactam; method in brief: as §1
# [52] = tested on: Escherichia coli; experiment: Antibacterial activity against Escherichia coli assessed as resistant isolates by CLSI M100-S17 method in presence of Tazobactam; method in brief: as §2
# [53] = tested on: Klebsiella oxytoca; experiment: Antibacterial activity against Klebsiella oxytoca assessed as susceptible isolates by CLSI M100-S17 method in presence of Tazobactam; method in brief: as §1
# [54] = tested on: Enterobacter cloacae; experiment: Antibacterial activity against Enterobacter cloacae by CLSI M100-S17 method in presence of Tazobactam; method in brief: as §1
# [55] = tested on: Pseudomonas aeruginosa; experiment: Antibacterial activity against Pseudomonas aeruginosa by CLSI M100-S17 method in presence of Tazobactam; method in brief: as §1
# [56] = tested on: Proteus mirabilis; experiment: Antibacterial activity against Proteus mirabilis by CLSI M100-S17 method in presence of Tazobactam; method in brief: as §1
# [57] = tested on: Serratia marcescens; experiment: Antibacterial activity against Serratia marcescens assessed as susceptible isolates by CLSI M100-S17 method in presence of Tazobactam; method in brief: as §1
# [58] = tested on: Escherichia coli; experiment: Antibacterial activity against Escherichia coli assessed as intermediate isolates by CLSI M100-S17 method in presence of Tazobactam; method in brief: as §1
# [59] = tested on: Acinetobacter baumannii; experiment: Antibacterial activity against Acinetobacter baumannii assessed as intermediate isolates by CLSI M100-S17 method in presence of Tazobactam; method in brief: as §2
# [60] = tested on: Proteus mirabilis; experiment: Antibacterial activity against Proteus mirabilis assessed as intermediate isolates by CLSI M100-S17 method in presence of Tazobactam; method in brief: as §2
structure (smiles),measurement,setting,value
C[C@@H](O)[C@H]1C(=O)N2C(C(=O)O)=C(S[C@@H]3CN[C@H](C(=O)N(C)C)C3)[C@H](C)[C@H]12 [MEROPENEM],Activity,[1],0%
same,MIC50,[2],0.5 µg/mL
same,MIC90,[2],4 µg/mL
same,MIC,[3],≤ 0.06 µg/mL
same,MIC50,[3],≤ 0.06 µg/mL
same,MIC90,[3],≤ 0.06 µg/mL
same,Activity,[4],100%
same,MIC50,[5],≤ 0.06 µg/mL
same,MIC90,[5],≤ 0.06 µg/mL
same,MIC50,[6],≤ 0.06 µg/mL
same,MIC90,[6],≤ 0.06 µg/mL
same,Activity,[7],100%
same,Activity,[8],0%
same,Activity,[9],100%
same,Activity,[10],8.1%
same,Activity,[11],0%
same,Activity,[12],100%
same,MIC50,[13],≤ 0.06 µg/mL
same,MIC90,[13],≤ 0.06 µg/mL
same,Activity,[14],0%
same,Activity,[15],87.8%
same,Activity,[16],0%
same,MIC50,[17],0.5 µg/mL
same,MIC90,[17],8 µg/mL
same,Activity,[18],92%
same,MIC50,[19],≤ 0.06 µg/mL
same,MIC90,[19],≤ 0.06 µg/mL
same,Activity,[20],0%
same,Activity,[21],4.1%
same,Activity,[22],8%
same,MIC50,[23],> 64 µg/mL
same,MIC90,[23],> 64 µg/mL
same,Activity,[24],0%
same,MIC50,[25],≤ 0.06 µg/mL
same,MIC90,[25],≤ 0.06 µg/mL
same,MIC50,[26],≤ 0.06 µg/mL
same,MIC90,[26],≤ 0.06 µg/mL
same,Activity,[27],100%
same,Activity,[28],100%
CCN1CCN(C(=O)N[C@@H](C(=O)N[C@@H]2C(=O)N3[C@@H]2SC(C)(C)[C@@H]3C(=O)O)c2ccccc2)C(=O)C1=O [PIPERACILLIN],MIC50,[29],> 512 µg/mL
same,MIC90,[29],> 512 µg/mL
same,Activity,[30],92.7%
same,Activity,[31],9%
same,MIC50,[32],2 µg/mL
same,MIC90,[32],4 µg/mL
same,MIC50,[33],4 µg/mL
same,MIC90,[33],> 512 µg/mL
same,MIC,[34],≤ 1 µg/mL
same,MIC50,[34],≤ 1 µg/mL
same,MIC90,[34],≤ 1 µg/mL
same,Activity,[35],0%
same,Activity,[36],82.6%
same,Activity,[37],9%
same,Activity,[38],4.7%
same,MIC50,[39],2 µg/mL
same,MIC90,[39],8 µg/mL
same,Activity,[40],2%
same,MIC50,[41],2 µg/mL
same,MIC90,[41],16 µg/mL
same,Activity,[42],1.3%
same,Activity,[43],8.4%
same,Activity,[44],97.6%
same,Activity,[45],1%
same,Activity,[46],7.3%
same,Activity,[47],100%
same,Activity,[48],0.9%
same,Activity,[49],96.7%
same,Activity,[50],76%
same,MIC50,[51],2 µg/mL
same,MIC90,[51],8 µg/mL
same,Activity,[52],1.4%
same,Activity,[53],90%
same,MIC50,[54],2 µg/mL
same,MIC90,[54],64 µg/mL
same,MIC50,[55],4 µg/mL
same,MIC90,[55],64 µg/mL
same,MIC50,[56],2 µg/mL
same,MIC90,[56],64 µg/mL
same,Activity,[57],94.4%
same,Activity,[58],1%
same,Activity,[59],12%
same,Activity,[60],0%
